Measured values as given in ChEMBL document CHEMBL1132494, “Bisphosphonate prodrugs: synthesis and in vitro evaluation of novel acyloxyalkyl esters of clodronic acid” (J Med Chem, 1999).

Experiments:
[1] = Hydrolysis half life at pH 5.0 against 50 mM phosphate buffer was determined.; assay type: ADME
Procedure, shortened: (§1)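 Chemical hydrolysis: compound (initial 0.9–1.8 mM) in preheated 50 mM phosphate buffer, μ = 0.15, pH 5.0 or 7.4, held at 37 °C. Samples taken at intervals and analysed by HPLC; kobs and t1/2 derived.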

[2] = Binding affinity (Kobs) at a pH 5.0 against 50 mM phosphate buffer was determined.; procedure, shortened: as §1
[3] = Apparent partition coefficients was determined at a pH 7.4 by using the capacity factors of RP-HPLC.; assay type: physicochemical; settings: octanol/water
Procedure, shortened: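 Tetraester log Papp estimated from RP-HPLC capacity factors (k'); C8 reversed-phase column, mobile phase 20 mM phosphate buffer pH 6.0/methanol 30:70 v/v; value reported for pH 7.4.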

[4] = (§2) Hydrolysis half life against 10% rabbit liver homogenate was determined.; assay type: tissue-based
Procedure, shortened: (§3)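 Rabbit liver homogenized in ~4 vol isotonic phosphate buffer pH 7.4, spun 9000g 90 min 4 °C, supernatant stored −80 °C. Compound in 1 vol isotonic buffer plus 1 vol preheated 20% homogenate (10% final; initial 1.6–1.8 mM), 37 °C. Samples methanol-deproteinized and analysed by HPLC; kobs and t1/2 derived.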

[5] = Binding affinity (Kobs) at a pH 7.4 against 50 mM phosphate buffer was determined.; procedure, shortened: as §1
[6] = species on record: Oryctolagus cuniculus; experiment: Binding constant (Kobs) against 10% rabbit liver homogenate was determined.; assay type: ADME; procedure, shortened: as §3
[7] = Hydrolysis half life against 80% human serum was determined.; assay type: ADME
Procedure, shortened: (§4)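 Compound dissolved in 1 vol phosphate buffer (50 mM, μ = 0.15, pH 7.4, 37 °C), then 4 vol preheated human serum added (80% serum; initial 1.4–1.7 mM); 37 °C water bath. Samples taken at intervals, deproteinized with equal volume methanol, centrifuged; supernatant dried and redissolved in mobile-phase buffer, or injected directly if labile. HPLC; kobs and t1/2 derived.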

[8] = species on record: Homo sapiens; experiment: Binding affinity (Kobs) against 80% human Serum esterase was determined; procedure, shortened: as §4
[9] = Hydrolysis half life at pH 7.4 against 50 mM phosphate buffer was determined.; assay type: ADME; procedure, shortened: as §1
[10] = as §2; assay type: ADME, organism-based, Oryctolagus cuniculus; procedure, shortened: as §3

## CC(C)(C)C(=O)OCOP(=O)(O)C(Cl)(Cl)P(=O)(OCOC(=O)C(C)(C)C)OCOC(=O)C(C)(C)C
[1]
  half-life: 1.65 h
[2]
  k obs: 0.000117 s⁻¹
[3]
  chromatographic logD: 1.56
[4]
  T1/2: 1.1 min
[5]
  k obs: 0.000113 s⁻¹
[6]
  K obs: 0.65 min⁻¹
[7]
  half-life: 1.3 h
[8]
  k obs: 0.000149 s⁻¹
[9]
  half-life: 1.7 h

## CC(C)(C)C(=O)OCOP(=O)(OCOC(=O)C(C)(C)C)C(Cl)(Cl)P(=O)(OCOC(=O)C(C)(C)C)OCOC(=O)C(C)(C)C
[3]
  chromatographic logD: 7.4

## C1CCNCC1.C1CCNCC1.CC(C)(C)C(=O)OCOP(=O)(O)C(Cl)(Cl)P(=O)(O)OCOC(=O)C(C)(C)C
[3]
  chromatographic logD: -2.13
[5]
  k obs: 1.67e-07 s⁻¹
[6]
  K obs: 0.51 min⁻¹
[10]
  half-life: 0.233 h
[9]
  half-life: 0.783 h
